Results pooled from the literature.
Protocols differ between the studies behind these lines.
Target: Serine/threonine-protein kinase ULK1 (ULK1, Homo sapiens, UniProt O75385)
Sequence (O75385 1-1050, as in one of the studies): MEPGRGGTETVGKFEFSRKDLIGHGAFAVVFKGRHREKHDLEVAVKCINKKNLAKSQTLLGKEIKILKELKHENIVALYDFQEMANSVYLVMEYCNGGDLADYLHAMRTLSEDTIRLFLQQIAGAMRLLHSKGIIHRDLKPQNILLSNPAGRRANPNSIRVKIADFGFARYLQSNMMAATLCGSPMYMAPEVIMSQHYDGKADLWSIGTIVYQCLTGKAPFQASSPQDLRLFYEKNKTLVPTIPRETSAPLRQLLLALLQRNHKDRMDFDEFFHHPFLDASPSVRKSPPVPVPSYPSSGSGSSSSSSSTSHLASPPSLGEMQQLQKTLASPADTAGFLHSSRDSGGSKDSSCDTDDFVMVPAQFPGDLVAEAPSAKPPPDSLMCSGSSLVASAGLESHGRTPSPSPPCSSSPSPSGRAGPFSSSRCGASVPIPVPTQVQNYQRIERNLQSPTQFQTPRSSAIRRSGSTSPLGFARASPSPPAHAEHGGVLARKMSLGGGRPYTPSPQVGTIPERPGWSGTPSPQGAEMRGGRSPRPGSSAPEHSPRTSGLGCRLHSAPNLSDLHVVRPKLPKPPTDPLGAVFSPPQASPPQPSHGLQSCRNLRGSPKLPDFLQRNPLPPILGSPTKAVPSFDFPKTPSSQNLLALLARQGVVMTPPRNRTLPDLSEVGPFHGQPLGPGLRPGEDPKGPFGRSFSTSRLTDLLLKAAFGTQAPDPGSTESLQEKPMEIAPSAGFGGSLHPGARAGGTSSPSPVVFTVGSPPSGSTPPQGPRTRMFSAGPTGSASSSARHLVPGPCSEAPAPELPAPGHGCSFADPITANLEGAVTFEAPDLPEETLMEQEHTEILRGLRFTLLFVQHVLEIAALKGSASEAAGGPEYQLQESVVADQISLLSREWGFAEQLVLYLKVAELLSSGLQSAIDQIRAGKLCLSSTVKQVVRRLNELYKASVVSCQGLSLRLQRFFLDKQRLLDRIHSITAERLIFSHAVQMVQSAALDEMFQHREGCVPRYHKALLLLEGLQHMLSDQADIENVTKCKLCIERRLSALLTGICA

SMILES	read-out	technique	concentration	remaining binding
c1ccc(N2CCN(Cc3nc4ccccc4[nH]3)CC2)nc1	binding	competition with immobilised ligand	1 µM	100%
O=C(c1ccc(Nc2ncc(Cl)c(-c3cc4ccccc4s3)n2)cc1)N1CCC(N2CCCC2)CC1	binding	competition with immobilised ligand	1 µM	1.8%
Cc1noc([C@H]2C[C@@H](c3ccc(C(F)(F)F)cc3)CN(C(=O)N3CCS(=O)(=O)C3)C2)n1	cell-free assay	competition with immobilised ligand	1 µM	85%
N[C@@H]1CCN(c2nccc(-c3cnn4ncccc34)n2)C1	binding		1 µM	100%
COc1ncc2cc3ccccc3nc2c1C#N	cell-free assay	competition with immobilised ligand	5 µM	93%
CN(C)c1nccc(-c2cnc3ncccn23)n1	binding		1 µM	71%
CNCc1ccccc1-c1csc([C@H](C)Nc2nc(C)nc3cc(OC)c(OC)cc23)c1	cell-free assay	competition with immobilised ligand	1 µM	91%
COc1cnc(Nc2cccc(S(N)(=O)=O)c2)nc1N1CCN(c2ccccc2)C(=O)C1	binding	competition with immobilised ligand	1 µM	67%
O=C(c1ccc(Nc2nccc(-c3cc4ccccc4s3)n2)cc1)N1CCC(N2CCCC2)CC1	binding	competition with immobilised ligand	1 µM	50%
FC(F)(F)Oc1cccc(-c2cnc3ccc(-c4ccncc4)nn23)c1	binding	competition with immobilised ligand	5 µM	82%
CN(C)C(=O)Cn1cc(-c2nc([C@@](C)(c3ccc(-c4cnc(N)nc4)cc3)C3CC3)no2)cn1	cell-free assay	competition with immobilised ligand	1 µM	77%
O=C(NCCCN1CCOCC1)c1ccc(Nc2nccc(-c3cc4ccccc4s3)n2)cc1	binding	competition with immobilised ligand	1 µM	52%
Cc1cnn2ncc(-c3ccnc(N(C)C)n3)c2c1	binding		1 µM	100%
O=C(NCC1CCOCC1)c1n[nH]cc1NC(=O)c1c(F)cccc1F	binding	competition with immobilised ligand	1 µM	86%
CN(C)c1nccc(-c2cnn3ncccc23)n1	binding		1 µM	96%
CCS(=O)(=O)c1cc2cc(C[C@](O)(CC(C)(C)c3ccc(F)cc3C(N)=O)C(F)(F)F)[nH]c2cn1	cell-free assay	competition with immobilised ligand	1 µM	100%
CN(c1nccc(-c2cnn3ncccc23)n1)C1CC1	binding		1 µM	85%
CN(C)CC#Cc1ccc(OCCCc2sc(N3CCc4cccc(C(=O)Nc5nc6ccccc6s5)c4C3)nc2C(=O)O)c(F)c1	cell-free assay	competition with immobilised ligand	1 µM	100%
CN(C)c1ncc(F)c(-c2cnn3ncccc23)n1	binding		1 µM	80%
Nc1ncc2c(n1)-c1c([nH]c3ccc(C#CC4CC4)cc13)CCCC2	binding	competition with immobilised ligand	1 µM	92%
